Experimental data from different studies.
Compare with care: the assays were run in different laboratories.
Target: 5'-AMP-activated protein kinase catalytic subunit alpha-2 (PRKAA2, Homo sapiens, UniProt P54646)

SMILES	effect on	action	method	concentration	quantity	result
CCN(CC)c1ccc(C2=NNC(=O)CC2C)cc1[N+](=O)[O-] (stereo not shown)	enzyme activity	inhibitor		10 µM	remaining activity	108%
CCCCNc1ncc2c(-c3ccc(F)cc3)nn(C[C@H]3CC[C@H](N)CC3)c2n1	target engagement in cells	inhibitor	chemoproteomics	20 mM	inhibition	22.8%
CC1=C(C#N)C(c2ccc3c(c2)c(NC(=O)c2ccccc2C)nn3C)C(C#N)=C(C)N1	cell-free assay		competition with immobilised ligand	1 µM	remaining binding	99%
CN1CC(Oc2cnc(C#N)cc2-c2ccn3nc(NC(=O)C4CC4)cc3c2)C1	enzyme activity	inhibitor		1 µM	inhibition	3%
Cc1ccc(NC(=O)c2ccc(C)c(C(F)(F)F)c2)cc1C#Cc1nn(C2CCC(O)CC2)c2ncnc(N)c12 (stereo not shown)	cell-free assay			10 µM	remaining signal	90%
CCCS(=O)(=O)Nc1ccc(F)c(C(=O)c2c[nH]c3ncc(-c4ccc(Cl)cc4)cc23)c1F	enzyme activity	inhibitor		1 µM	inhibition	< 20%
CCCOc1ccc(OC)c(F)c1C(=O)c1ccc(C(=O)N[C@@H]2CNC[C@H]2NC(=O)c2ccc3[nH]ncc3c2)cc1	enzyme activity	inhibitor		50 nM	remaining activity	51%
COc1cccc2c(NCc3ccccc3)nc(-n3c(N)nc4ccccc43)nc12	target engagement in cells	inhibitor	chemoproteomics	20 mM	inhibition	11.9%
Cc1cc(NC(=O)c2cccc3cc(-c4cccc5[nH]nc(N)c45)ccc23)ccc1F	enzyme activity	inhibitor		0.1 µM	activity vs control	97%
O=C(O)[C@H]1[C@H](Cn2nnc3ccccc3c2=O)CC[C@@H]1C(=O)c1ccc(OCCC2CCOCC2)cc1	cell-free assay		competition with immobilised ligand	1 µM	remaining binding	100%
Cc1ccc(C(=O)NCc2ccsc2)cc1C#Cc1cn(C(C)C)c2ncnc(N)c12	enzyme activity	inhibitor		1 µM	activity vs control	80%
CN([C@@H]1CCc2c(CC(=O)O)c3cc(S(C)(=O)=O)ccc3n2C1)S(=O)(=O)c1ccc(F)cc1	cell-free assay		competition with immobilised ligand	1 µM	remaining binding	100%
COc1cc(-c2cc(-c3ccc(N4CCNCC4)cc3)cnc2C)cc(OC)c1OC	enzyme activity	inhibitor		0.1 µM	inhibition	1%
